# Compound activity from PubChem.
# Runt-CBFb FRET: inhibitors of RUNX1 Runt–CBFb binding, primary screen, biochemical, FRET, Cerulean-Runt, Venus-CBFb, uHTS | 220,000 tested, 0.46% active | Runt-related transcription factor 1 (Homo sapiens) + Core-binding factor subunit beta … | inhibition, % at 20 µM | Cerulean-Runt/Venus-CBFb FRET ratio 530/480, 1 h | AID 1496, 2009;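 active = inhibition over about 50% at 20 µM in the single-dose screen, limit read from the data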;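 also: 0% = DMSO wells and 100% = excess unlabeled CBFb competitor control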
# Target sequence (Q01196 whole entry, looked up): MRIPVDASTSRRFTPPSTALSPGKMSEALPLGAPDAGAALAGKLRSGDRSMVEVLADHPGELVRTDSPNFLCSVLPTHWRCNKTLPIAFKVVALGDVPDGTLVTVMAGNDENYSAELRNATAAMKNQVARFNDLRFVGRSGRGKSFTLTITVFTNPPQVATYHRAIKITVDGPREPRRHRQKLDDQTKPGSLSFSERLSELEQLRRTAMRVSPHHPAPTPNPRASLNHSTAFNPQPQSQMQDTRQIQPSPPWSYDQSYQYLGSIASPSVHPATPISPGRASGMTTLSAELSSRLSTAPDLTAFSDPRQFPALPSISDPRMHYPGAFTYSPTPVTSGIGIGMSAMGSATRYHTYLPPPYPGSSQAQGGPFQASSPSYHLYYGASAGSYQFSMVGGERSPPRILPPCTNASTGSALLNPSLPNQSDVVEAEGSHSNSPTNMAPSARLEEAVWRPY
# Target sequence (Q13951 whole entry, looked up): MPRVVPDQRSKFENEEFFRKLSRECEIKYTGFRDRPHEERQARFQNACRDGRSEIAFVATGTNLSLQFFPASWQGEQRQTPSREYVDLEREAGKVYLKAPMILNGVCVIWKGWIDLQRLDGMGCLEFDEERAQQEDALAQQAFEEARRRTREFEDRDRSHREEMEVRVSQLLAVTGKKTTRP
#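 System: Cerulean-labeled Runt domain protein | Quantity: 100 nM of each labeled protein | Schedule: 1 h compound exposure, room temperature | Detection: Fluorescence energy transfer, 422 nm excitation, 530/480 nm emission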
# RanGTP-Impb inh: inhibitors of RanGTP-importin-beta interaction, primary screen, biochemical, FRET, CFP-Ran, YFP-importin-beta, homogeneous | Ran GTPase (GTP-bound) - importin-beta complex | cell-free CFP-Ran/YFP-importin-beta FRET ratio | inhibition, % (concentration not given with the values) | 300,000 tested, 1.1% active | AID 2216, 2009;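 active = more than half of the replicate wells show a fall in the fluorescence ratio signal beyond about 16%, limit read from the data, passing the limit was not always enough; inconclusive = exactly half of the replicate wells pass the set limit; inactive = fewer than half of replicates pass the limit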;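 also: 0% = DMSO wells and 100% = Ran loaded with GDP instead of GTP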
# Runt-SMMHC FRET: inhibitors of RUNX1 Runt–CBFb-SMMHC binding, primary screen, biochemical, FRET, Cerulean-Runt, Venus-CBFb-SMMHC, uHTS; inhibition, % at 20 µM; 220,000 tested, 0.74% active; AID 1434, 2008; Cerulean-Runt/Venus-CBFb-SMMHC FRET ratio 530/480, 1 h;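 active = mean inhibition across duplicate retests at 20 µM reaching about 50%, limit read from the data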;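 also: 0% = DMSO wells and 100% = wells with excess untagged CBFb-SMMHC; inhibitors lower the FRET ratio by blocking Runt binding to CBFb-SMMHC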
# FAS TE block: FAS thioesterase domain inhibitors, primary screen, biochemical, fluorescence intensity, uHTS. Fatty acid synthase (Homo sapiens), P49327. 360,000 tested, 0.67% active. inhibition, % at 15 µM. recombinant FAS-TE, OMFH fluorogenic substrate, fluorescence endpoint;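 active = compounds whose normalised, plate-corrected inhibition of enzyme fluorescence in the single-dose primary screen is 50% or more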;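 also: 0% = DMSO with enzyme and 100% = substrate without enzyme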
# m-calpain inh: inhibitors of pig calpain II, primary screen, biochemical, fluorogenic peptide substrate, 1536-well; AID 1236, 2008; 220,000 tested, 0.37% active; purified calpain II, 30 min; inhibition, % at 16 µM;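 active = inhibition above about 50%, limit read from the data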
# FAS-TE inh conf: FAS thioesterase domain inhibitors, confirmation, biochemical, fluorescence intensity, single concentration; shares compounds with FAS TE block; recombinant FAS-TE, OMFH fluorogenic substrate; inhibition, % at 15 µM; 2,300 tested, 45% active; AID 624325, 2012;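 active = compounds inhibiting the enzyme by at least 50% at 15 µM in any one of the replicates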;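 also: 0% = enzyme with DMSO only and 100% = wells lacking enzyme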
# Numbers without * were called inactive; ? = inconclusive; nt = not tested or not shown. The list is not random: actives were taken first. Their share in the collection is about 2.1%.
SMILES,Runt-CBFb FRET,RanGTP-Impb inh,Runt-SMMHC FRET,FAS TE block,m-calpain inh,FAS-TE inh conf
CCOC(=O)[C@H]1[C@H]2COc3ccc(Br)cc3[C@@H]2N2C(=O)c3c(C)cc(C)cc3NC(=O)[C@@]12C,nt,nt,nt,68.4*,nt,22.1
O=C1/C(=C/c2ccc(O)c([N+](=O)[O-])c2)SC(=S)N1Cc1ccccc1,-16.5,-0.3,-30.9,86.0*,9.5,10.9
Cc1ccc(C(=O)Nc2ccc(C(=O)O)cc2NC(=O)c2ccc(C)cc2)cc1,nt,2.2,nt,-4.1,nt,nt
CCNc1ccc(C(=O)N/N=C/c2c(C)nn(-c3ccccc3)c2N2CCCC2)cc1[N+](=O)[O-],-12.6,-2.9,0.5,69.5*,-61.5,22.3
Cc1ccc(S(=O)(=O)/N=C(\N)Nc2nc(C)c3ccccc3n2)cc1,-1.7,2.6,-0.3,12.0,4.9,nt
Cc1cccc(Oc2ccc(S(=O)(=O)N3CCCCC3)cc2NC(=O)C2=COCCO2)c1,nt,nt,nt,65.3*,nt,5.5
Cc1nn(-c2ccccc2)c(N2CCCC2)c1/C=N/NC(=O)c1ccccc1O,-4.8,1.0,-1.2,-6.7,-25.2,nt
O=C1C2ON(c3ccccc3)C(c3cccnc3)C2C(=O)N1c1ccc(Cl)c(Cl)c1 (stereo unspecified),-2.8,3.1,-1.7,60.2*,-49.8,60.4*
O=C(NNc1ccc([N+](=O)[O-])cc1[N+](=O)[O-])C1C2CCCCC21 (stereo unspecified),-2.2,0.7,-1.2,61.8*,2.0,22.7
CCC(C)(C)NS(=O)(=O)c1cc(CN2C(=O)c3cccnc3C2=O)ccc1OC,nt,3.2,nt,-3.8,nt,nt
O=C(Cn1cnc2cc([N+](=O)[O-])ccc2c1=O)Nc1ccc2c(c1)OCO2,2.8,1.5,2.2,75.0*,-49.4,53.4*
CCOc1ccccc1Nc1nnc(C)c(=O)[nH]1,-4.7,0.9,4.8,-9.1,-5.0,nt
Cc1ccc(-c2nc(-c3ccccn3)sc2CC(=O)O)cc1,2.9,2.1,-2.4,-4.4,-16.6,nt
COc1ccc(OC)c(C2C(C#N)=C(N)Oc3cc(C)[nH]c(=O)c32)c1 (stereo unspecified),2.6,-2.5,-9.0,-10.0,-15.2,nt
C#CCN(C[C@H]1[C@H](OC(=O)NCc2ccccc2)[C@H](OC(=O)NCc2ccccc2)C[C@H]2C(=O)N(c3ccccc3)C(=O)[C@@H]12)S(=O)(=O)c1ccc(C)cc1,nt,nt,nt,62.1*,nt,19.7
Cn1c(CSCc2ccccc2Cl)n[nH]c1=S,6.0,0.0,8.8,-8.6,34.4,nt
COc1ccc(-c2csc(N3C(=O)C4C5c6ccccc6C(c6ccccc65)[C@@H]4C3=O)n2)cc1 (stereo partly specified),2.9,3.3,2.4,58.8*,-22.6,12.5
Cc1cc(C)c2cccc(N)c2n1,2.0,4.2,-1.8,4.0,9.5,nt
COc1ccc(CNC(=O)COC(=O)c2ccc(S(=O)(=O)N3CCCCC3)cc2)cc1,nt,nt,nt,-3.5,nt,nt
CC1CCN(S(=O)(=O)c2ccc(NC(=O)N3c4ccccc4Sc4ccccc43)cc2)CC1,2.9,-1.7,-0.3,61.9*,-12.7,15.4
COc1ccc2nc(N3CCCCC3)c(/C=C3\SC(=S)NC3=O)cc2c1,-40.8,-4.3,-101.7,62.0*,27.2,23.9
CCC1CCCCN1c1ccc([N+](=O)[O-])cc1/C=N/NC(=O)Cn1c2ccccc2c(=O)c2ccccc21 (stereo unspecified),22.0,12.2,-22.9,60.4*,-104.8,21.0
C[C@@]12C(=O)N(c3ccc(Cl)cc3)C(=O)N1[C@@H]1c3ccccc3OC[C@@H]1[C@H]2c1ccccc1,nt,nt,nt,32.3,nt,nt
COc1ccc(C(=O)/C=C2/Sc3cc4c(cc3N2C)OCO4)cc1,-134.0,-2.1,63.8,-5.0,-20.4,nt
O=C(CSc1nc2nc3c(cc2c(=O)n1-c1ccccc1)CCCC3)Nc1cccc2ccccc12,-0.5,1.5,-2.8,62.9*,-32.7,17.1
SMILES,Runt-CBFb FRET,RanGTP-Impb inh,Runt-SMMHC FRET,FAS TE block,m-calpain inh,FAS-TE inh conf
COc1cc(S(=O)(=O)Nc2ccc(C)cc2)ccc1N=Cc1c(C)[nH]n(-c2ccc(C)cc2)c1=O,-1.5,-1.7,-7.2,77.2*,-69.8,11.3
N#CCc1ccc(Oc2ncccn2)cc1,nt,2.3,nt,-6.6,nt,nt
COC(=O)c1ccc(C2c3c(oc4ccc(Cl)cc4c3=O)C(=O)N2CCN2CCOCC2)cc1 (stereo unspecified),-2.4,-1.3,-3.3,54.2*,-14.8,61.5*
FC(F)(F)c1cccc(N2CCN(C(=S)NC3CCCCC3)CC2)c1,-1.2,-1.7,-5.2,50.9*,34.1,28.0
O=c1oc(-c2ccc(Cl)cc2[N+](=O)[O-])nc2ccccc12,nt,nt,nt,62.1*,nt,19.6
COc1ccc2[nH]c3c(c2c1)CCN1C(=O)C(CC(=O)NCCc2ccccn2)C[C@H](C(=O)N2CCOCC2)[C@@]31CCC1CCCC1 (stereo partly specified),nt,nt,nt,61.4*,nt,45.6*
COc1ccc(N2CCN(CCC(O)c3ccc4ccccc4c3)CC2)cc1 (stereo unspecified),nt,2.1,nt,1.9,nt,nt
NC(=S)N/N=C/c1cccc(O)c1O,2.2,1.5,-9.2,-4.0,-46.9,nt
CCc1cc(C(=O)N2CCc3c([nH]c4ccccc34)C2c2ccc(OC)cc2F)no1 (stereo unspecified),-0.9,0.5,0.5,21.6,-70.4,nt
COc1ccc2c(c1)c(CC(=O)Nc1ccc(C(C)=O)cc1)c(C)n2C(=O)c1ccc(Cl)cc1,-8.2,-1.9,-4.5,54.1*,-33.9,29.5
Cc1csc(NC(=O)CCNC(=O)c2ccc([N+](=O)[O-])cc2)n1,2.2,0.7,2.6,67.6*,16.3,71.2*
O=C(CN1C(=O)c2ccc([N+](=O)[O-])cc2C1=O)NCCC1=CCCCC1,nt,nt,nt,54.0*,nt,54.1*
COC(=O)[C@H]1[C@H]2C[C@@H]3c4[nH]c5cc(OC)ccc5c4CCN3C[C@H]2C[C@@H](OC(=O)c2cc(OC)c(OC)c(OC)c2)[C@@H]1OC,nt,nt,nt,11.6,nt,nt
Cc1ccc(C2=N/C(=C\c3ccc(F)cc3)C(=O)N2)cc1,nt,nt,nt,-0.4,nt,nt
Cc1cnc(NC(=O)C2CC(=O)N(c3cccc(Cl)c3)C2)s1 (stereo unspecified),nt,-0.8,nt,2.3,nt,nt
Cc1ccc(C(=O)CN(CCCC(N)=O)S(=O)(=O)c2ccc([N+](=O)[O-])cc2)cc1,nt,nt,nt,68.0*,nt,52.1*
